We go through five compounds from ChEMBL document CHEMBL1133092, “Drug delivery systems based on trimethyl lock lactonization: poly(ethylene glycol) prodrugs of amino-containing compounds” (J Med Chem, 2000).

In data set [1] the test system is M109. In words: In vivo screening in M109 syngeneic solid mouse tumor model (i.v.). Format: functional. In short, it runs like this:
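Female balb/c mice (20-25 g) implanted subcutaneously in the left flank with about 1 × 10^6 M109 cells on day 0. Dosed intravenously at 3 mg/kg/dose (DNR content) on days 3 and 6; 6 per group with untreated controls. % T/C of median tumor volumes taken when control median reached ~2000 mm3.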

Data set [2] is described as follows: Half life in buffer at pH 7.4. In kind it is ADME. In short, it runs like this:
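Conjugate dissolved at 5 mg/mL in 0.1 M pH 7.4 PBS and incubated at 37 °C for various periods. Analysed by HPLC with UV detection at 254 nm (DNR) or 280 nm (ara-C). Run in duplicate.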

Data set [3] can be described thus: Half life in Rat plasma. In kind it is ADME. The gist of the method:
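Conjugate dissolved in distilled water (20 mg/100 µL), then 900 µL rat plasma added. Aliquots incubated at 37 °C for various times, quenched with methanol-acetonitrile (1:1) and filtered. Remaining conjugate measured by HPLC with UV detection at 254 nm (DNR) or 280 nm (ara-C). Run in duplicate. t1/2 calculated from α phase.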

Data set [4] can be described thus: Half life in Cell media. In kind it is ADME.
Another data set concerns P388. In words: Growth Inhibition of P388/0 cell lines. Format: functional, cell-based. To be noted: Mus musculus. The gist of the method: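 P388/0 murine leukemia cells seeded at 2 × 10^3 cells/well, exposed to serial dilutions for 3 days at 37 °C, 5% CO2. Alamar Blue then added and plates read after a further 4 h at 37 °C. IC50 taken from absorbance vs dilution factor plots.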

Data set [5] concerns M109. As to the kind of experiment: In vivo screening in M109 syngeneic solid mouse tumor model (i.p.). Format: functional. In short, it runs like this: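 Female balb/c mice (20-25 g) implanted subcutaneously in the left flank with about 1 × 10^6 M109 cells on day 0. Dosed intraperitoneally at 3 mg/kg/dose (DNR content) on days 1 and 4; 6 per group with untreated controls. % T/C of median tumor volumes taken when control median reached ~2000 mm3.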

Consider `CCC(=O)NCCC(=O)Oc1cc(C)cc(C)c1C(C)(C)CC(=O)NC1CC(O[C@H]2C[C@](O)(C(C)=O)Cc3c(O)c4c(c(O)c32)C(=O)c2c(OC)cccc2C4=O)OC(C)C1O` (stereo not given in full), for which the values for the T/C with M109 [1] and in the data set with M109 [5] were 63.7% and 101.2%, respectively. The half-life was above 24 h in data set [2], 0.2 h in data set [3] and 80 h in data set [4]. Further, the 50% inhibitory concentration (IC50) with P388 is 203 nM.

Consider `CCC(=O)NCCC(=O)Oc1c(C)ccc(C)c1C(C)(C)CC(=O)NC1CC(O[C@H]2C[C@](O)(C(C)=O)Cc3c(O)c4c(c(O)c32)C(=O)c2c(OC)cccc2C4=O)OC(C)C1O` (stereo not given in full), for which the T/C with M109 [1] came to 31.6%; with M109 [5], 114.8%. The values for the half-life in data set [2], in data set [3] and in data set [4] were above 24 h, 8 h and 94 h, respectively. This compound also showed a half-inhibitory concentration (IC50) with P388 of 411 nM.

As for `CCC(=O)NCCOCCOC(=O)Oc1cc(C)cc(C)c1C(C)(C)CC(=O)NC1CC(O[C@H]2C[C@](O)(C(C)=O)Cc3c(O)c4c(c(O)c32)C(=O)c2c(OC)cccc2C4=O)OC(C)C1O` (stereo not given in full), the T/C in the data set with M109 [1] turned out to be 118.4%; with M109 [5] it was 57.1%. The half-life is above 24 h in data set [2], 1.1 h in data set [3] and 38 h in data set [4]. This compound displayed an IC50 in the data set on P388 of 142 nM.

With `CCC(=O)NC(C)C(=O)Oc1cc(C)cc(C)c1C(C)(C)CC(=O)NC1CC(O[C@H]2C[C@](O)(C(C)=O)Cc3c(O)c4c(c(O)c32)C(=O)c2c(OC)cccc2C4=O)OC(C)C1O` (stereo not given in full), the T/C in the data set with M109 [1] stood at 92.5%; in the data set with M109 [5] it was 62.8%. Further, the half-life in data set [2] was above 24 h; in data set [3] it was 1.9 h; in data set [4] it was 14 h. Half-maximal inhibition in the data set with P388 (IC50) required 43 nM.

Take `CCC(=O)NC(C)C(=O)Oc1c(C)ccc(C)c1C(C)(C)CC(=O)NC1CC(O[C@H]2C[C@](O)(C(C)=O)Cc3c(O)c4c(c(O)c32)C(=O)c2c(OC)cccc2C4=O)OC(C)C1O` (stereo not given in full): the T/C amounted to 52.5% with M109 [1] and 153.6% with M109 [5]. Also, the half-life is above 24 h in data set [2], 21 h in data set [3] and 36 h in data set [4]. The compound further displayed an IC50 in the data set on P388 of 389 nM.

Usually T/C stands for the result in the treated group divided by that in the control group, in per cent. For orientation: half-life means the time in which the quantity being followed falls by half. The term IC50 denotes the concentration that gives 50% inhibition.
